Laboratory results: ChEMBL document CHEMBL3098030, “Explorations of substituted urea functionality for the discovery of new activators of the heme-regulated inhibitor kinase” (J Med Chem, 2013)
Calls of active or inactive are those of the source. The rule behind the calls is not given here.

Key:
[1] = target: Eukaryotic translation initiation factor 2-alpha kinase 1 (Homo sapiens) (UniProt Q9BQI3); assay: Activation of HRI in human CRL2813 cells assessed as increase in CHOP mRNA expression at 7.5 to 15 uM after 6 hrs by RT-PCR analysis; format: cell-based
Chain of Eukaryotic translation initiation factor 2-alpha kinase 1 (Homo sapiens) (Q9BQI3 whole entry): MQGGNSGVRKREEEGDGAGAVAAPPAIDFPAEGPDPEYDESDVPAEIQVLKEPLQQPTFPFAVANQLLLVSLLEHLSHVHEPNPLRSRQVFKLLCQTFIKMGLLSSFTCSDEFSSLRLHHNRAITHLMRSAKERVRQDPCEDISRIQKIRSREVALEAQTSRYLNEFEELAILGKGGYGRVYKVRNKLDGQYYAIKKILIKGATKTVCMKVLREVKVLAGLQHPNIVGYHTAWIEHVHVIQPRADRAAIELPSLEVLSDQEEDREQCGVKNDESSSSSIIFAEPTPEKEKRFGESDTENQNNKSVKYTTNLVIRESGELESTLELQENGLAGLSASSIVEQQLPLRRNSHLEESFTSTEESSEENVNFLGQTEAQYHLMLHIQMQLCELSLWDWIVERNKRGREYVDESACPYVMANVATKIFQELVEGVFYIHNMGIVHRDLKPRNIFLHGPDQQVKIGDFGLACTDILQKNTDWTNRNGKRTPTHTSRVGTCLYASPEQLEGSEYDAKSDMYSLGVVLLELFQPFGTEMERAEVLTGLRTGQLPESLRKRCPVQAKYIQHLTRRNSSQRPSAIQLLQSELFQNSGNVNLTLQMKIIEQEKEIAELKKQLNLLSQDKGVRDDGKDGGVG
Summary of the method: (§1)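 CRL-2813 cells incubated with 7.5 or 15 μM compound for 6 h; CHOP and cyclin D1 mRNA measured by real-time PCR. Each run in triplicate, mean of three independent experiments ±S.E.M.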

[2] = target: Eukaryotic translation initiation factor 2-alpha kinase 1 (Homo sapiens) (UniProt Q9BQI3); assay: Activation of HRI in human CRL2813 cells assessed as reduction in cyclin D1 mRNA expression at 7.5 to 15 uM after 6 hrs by RT-PCR analysis; format: cell-based; summary of the method: as §1
[3] = target: Eukaryotic translation initiation factor 2-alpha kinase 1 (Homo sapiens) (UniProt Q9BQI3); assay: Activation of HRI in human CRL-2813-pBISA-DL(ATF-4) reporter cells assessed as reduction of ternary complex at 30 uM by dual-luciferase reporter gene assay relative to control
Summary of the method: (§2)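 Stably transfected CRL-2813-pBISA-DL(ATF-4) reporter cells treated with compounds in dose-response; firefly and renilla luciferases read by dual glow luciferase kit. Activity = firefly/renilla (F/R) ratio normalized to DMSO-treated wells (set at 1). Triplicate points fitted to logistic sigmoidal model by nonlinear least squares; C3X = concentration giving F/R = 3, Emax = maximal F/R.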

[4] = Cytotoxicity against human CRL2813 cells after 5 days by SRB assay; format: functional, cell-based; settings: CRL2813, 120 h
Summary of the method: (§3)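 CRL-2813 melanoma or NIH/3T3 fibroblasts seeded in 96-well plates, exposed 5 days to 0.5–20 μM compound; fixed in cold 10% TCA, bound sulforhodamine B measured. % growth = 100×(T−T0)/(C−T0). IC50 derived; triplicate, three independent experiments.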

[5] = target: Eukaryotic translation initiation factor 2-alpha kinase 1 (Homo sapiens) (UniProt Q9BQI3); assay: Activation of HRI in human CRL2813 cells assessed as reduction in cyclin D1 protein expression at 10 uM after 6 hrs by Western blotting analysis; format: cell-based
Summary of the method: (§4)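 CRL-2813 melanoma cells grown in serum-containing medium without antibiotics to 70% confluence, treated 6 h (10 μM for CHOP/cyclin D1), lysed in M-PER on ice 30 min, protein by BCA. Equal protein on SDS-PAGE, probed with anti-pS51-eIF2α rabbit mAb, anti-total eIF2α mouse mAb, anti-CHOP, anti-cyclin D1, anti-actin. Three independent experiments.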

[6] = target: Eukaryotic translation initiation factor 2-alpha kinase 1 (Homo sapiens) (UniProt Q9BQI3); assay: Activation of HRI in human CRL2813 cells assessed as increase in CHOP protein expression at 10 uM after 6 hrs by Western blotting analysis; format: cell-based; summary of the method: as §4
[7] = target: Eukaryotic translation initiation factor 2-alpha kinase 1 (Homo sapiens) (UniProt Q9BQI3); assay: Activation of HRI in human CRL2813 cells assessed as eIF2alpha phosphorylation after 6 hrs by Western blotting analysis; format: cell-based; summary of the method: as §4
[8] = target: Eukaryotic translation initiation factor 2-alpha kinase 1 (Homo sapiens) (UniProt Q9BQI3); assay: Activation of HRI in human CRL-2813-pBISA-DL(ATF-4) reporter cells assessed as concentration required to obtain F-luciferase expression/R-luciferase expression ratio 3; summary of the method: as §2
[9] = target: Eukaryotic translation initiation factor 2-alpha kinase 1 (Homo sapiens) (UniProt Q9BQI3); assay: Activation of HRI in human CRL-2813-pBISA-DL(ATF-4) reporter cells assessed as eIF2alpha phosphorylation after 8 to 32 hrs by dual-luciferase reporter gene assay
Summary of the method: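 Reporter CRL-2813-pBISA-DL(ATF-4) cells incubated with compounds for 8, 16 or 32 h. Firefly/renilla luciferase ratio measured by dual luciferase assay and normalized to vehicle-treated cells.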

[10] = Antiproliferative activity against human CRL2813 cells after 3 days by SRB assay in presence of HRI-targeting siRNA; format: functional, cell-based; settings: CRL2813, 72 h
Summary of the method: (§5)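 CRL-2813 cells transiently transfected (Lipofectamine 2000) with HRI-targeting or non-targeting siRNA, then treated with compound dose range; proliferation by SRB after 3 days. IC50 calculated per siRNA condition; ratio is HRI-siRNA over non-targeting IC50. Triplicate, three independent experiments; mean±S.E.M.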

[11] = Antiproliferative activity against human CRL2813 cells after 3 days by SRB assay in presence of non-targeting siRNA; format: functional, cell-based; settings: CRL2813, 72 h; summary of the method: as §5
[12] = Selectivity ratio of IC50 for mouse NIH/3T3 cells to IC50 for human CRL2813 cells; format: ADME, cell-based; settings: NIH/3T3 cells and CRL2813 cells, read-out: Ratio IC50
NIH3T3 = assay: Cytotoxicity against mouse NIH/3T3 cells after 5 days by SRB assay; format: cell-based; settings: NIH3T3, 120 h; summary of the method: as §3
[13] = Ratio of IC50 for human CRL2813 cells after 3 days by SRB assay in presence of HRI-targeting siRNA to IC50 for human CRL2813 cells after 3 days by SRB assay in presence of non-targeting siRNA
[14] = Antiproliferative activity against human CRL2813 cells after 5 days by SRB assay in presence of HRI-targeting siRNA; format: functional, cell-based; settings: CRL2813, 120 h
[15] = Antiproliferative activity against human CRL2813 cells after 5 days by SRB assay in presence of non-targeting siRNA; format: functional, cell-based; settings: CRL2813, 120 h
MCF7 [16] = assay: Antiproliferative activity against human MCF7 cells after 5 days by SRB assay in presence of non-targeting siRNA; format: functional, cell-based; settings: MCF7, 120 h
[17] = target: Eukaryotic translation initiation factor 2-alpha kinase 1 (Homo sapiens) (UniProt Q9BQI3); assay: Activation of HRI in human CRL-2813-pBISA-DL(ATF-4) reporter cells assessed as eIF2alpha phosphorylation after 10 hrs by dual-luciferase reporter gene assay in presence of siRNA relative to control
Summary of the method: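 CRL-2813-pBISA-DL(ATF-4) reporter cells transiently transfected (Lipofectamine 2000) with HRI-targeting or non-targeting siRNA for 48 h, then treated with compounds or DMSO for 10 h. Firefly/renilla ratio by dual luciferase assay, normalized to vehicle. Triplicate, three independent experiments; mean±S.E.M.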

MCF7 [18] = assay: Antiproliferative activity against human MCF7 cells after 5 days by SRB assay in presence of HRI-targeting siRNA; format: functional, cell-based; settings: MCF7, 120 h

Structure (SMILES): O=C(Nc1ccccc1C(F)(F)F)N[C@H]1CC[C@H](Oc2ccc(F)cc2)CC1
- Activity [1]: Active
- Activity [2]: Active
- Ratio [3]: 1.56
- IC50 [4]: > 20 µM
- Activity [5]: Active
- Activity [6]: Active
- Activity [7]: Active

Structure (SMILES): O=C(Nc1cccc(C(F)(F)F)c1)N[C@H]1CCCC[C@@H]1Oc1ccc(C(F)(F)F)cc1 (relative stereo)
- Ratio [3]: 5.89
- IC50 [4]: 3.1 µM
- Activity [8]: 1.7 µM
- Activity [9]: Active

Structure (SMILES): O=C(Nc1cccc(C(F)(F)F)c1)N[C@H]1CC[C@H](Oc2ccc(C(F)(F)F)cc2)CC1
- IC50 [10]: 5 µM
- Ratio [3]: 25.1
- IC50 [4]: 0.46 µM
- IC50 [11]: 0.66 µM
- Activity [8]: 0.3 µM
- selectivity ratio [12]: 7.4
- IC50 (NIH3T3): 3.4 µM

Structure (SMILES): O=C(Nc1cccc(C(F)(F)F)c1)N[C@H]1CC[C@H](Oc2ccc(OC(F)(F)F)cc2)CC1
- IC50 [10]: 4.9 µM
- Ratio [3]: 14.4
- IC50 [4]: 0.69 µM
- IC50 [11]: 0.85 µM
- Activity [8]: 1.5 µM
- selectivity ratio [12]: 4.9
- IC50 (NIH3T3): 3.4 µM

Structure (SMILES): O=C(Nc1cccc(C(F)(F)F)c1)N[C@H]1CC[C@H](OCc2ccc(F)cc2)CC1
- Ratio [3]: 9.58
- IC50 [4]: 2.65 µM
- Activity [8]: 4.4 µM
- Activity [9]: Active

Structure (SMILES): O=C(Nc1cccc(F)c1)N[C@H]1CC[C@H](Oc2ccc(F)cc2)CC1
- Activity [1]: Active
- Activity [2]: Active
- Ratio [3]: 6.54
- IC50 [4]: 8.3 µM
- Activity [8]: 13.5 µM
- Activity [5]: Active
- Activity [6]: Active
- Activity [7]: Active

Structure (SMILES): O=C(Nc1ccc(C(F)(F)F)cc1)N[C@H]1CC[C@H](Oc2ccc(F)cc2)CC1
- Activity [1]: Active
- Ratio IC50 [13]: 1.7
- IC50 [14]: 6.5 µM
- Activity [2]: Active
- IC50 [15]: 3.1 µM
- Ratio [3]: 14
- IC50 (MCF7 [16]): 8.4 µM
- Activity [17]: inactive
- IC50 [4]: 2.8 µM
- Activity [8]: 1.6 µM
- Activity [5]: Active
- IC50 (MCF7 [18]): 29.5 µM
- Activity [6]: Active
- Activity [7]: Active

Structure (SMILES): O=C(Nc1ccc([N+](=O)[O-])cc1)N[C@H]1CC[C@H](Oc2ccc(F)cc2)CC1
- Activity [1]: Active
- Ratio IC50 [13]: 1.7
- IC50 [14]: 12.2 µM
- Activity [2]: Active
- IC50 [15]: 5.2 µM
- Ratio [3]: 9
- IC50 (MCF7 [16]): 9.8 µM
- Activity [17]: inactive
- IC50 [4]: 2.3 µM
- Activity [8]: 6.7 µM
- Activity [5]: Active
- IC50 (MCF7 [18]): > 30 µM
- Activity [6]: Active
- Activity [7]: Active

Structure (SMILES): O=C(Nc1cccc(C(F)(F)F)c1)N[C@H]1CC[C@H](Oc2cccc(C(F)(F)F)c2)CC1
- IC50 [10]: 4.9 µM
- Ratio [3]: 26
- IC50 [4]: 1.3 µM
- IC50 [11]: 1.05 µM
- Activity [8]: 1.1 µM
- selectivity ratio [12]: 2.5
- IC50 (NIH3T3): 3.3 µM

Structure (SMILES): COC(=O)c1cccc(NC(=O)N[C@H]2CC[C@H](Oc3ccc(F)cc3)CC2)c1
- Ratio [3]: 6.83
- IC50 [4]: 9.2 µM
- Activity [8]: 17.1 µM

Structure (SMILES): COc1cccc(NC(=O)N[C@H]2CC[C@H](Oc3ccc(F)cc3)CC2)c1
- Ratio [3]: 3.81
- IC50 [4]: 14 µM
- Activity [8]: 26 µM

Structure (SMILES): O=C(Nc1ccc(I)cc1)N[C@H]1CC[C@H](Oc2ccc(F)cc2)CC1
- Ratio [3]: 3.77
- IC50 [4]: 10.2 µM
- Activity [8]: 6.3 µM

Structure (SMILES): O=C(Nc1ccccc1I)N[C@H]1CC[C@H](Oc2ccc(F)cc2)CC1
- Ratio [3]: 3.25
- IC50 [4]: > 20 µM
- Activity [8]: 18.5 µM

Structure (SMILES): O=C(Nc1cccc(I)c1)N[C@H]1CC[C@H](Oc2ccc(F)cc2)CC1
- Ratio [3]: 7.63
- IC50 [4]: 5.2 µM
- Activity [8]: 5.6 µM

Structure (SMILES): Cc1cccc(NC(=O)N[C@H]2CC[C@H](Oc3ccc(F)cc3)CC2)c1
- Ratio [3]: 4.73
- IC50 [4]: 14.4 µM
- Activity [8]: 24.1 µM
